From PubChem
A selection: hits, their analogues and other compounds. The true share with any hit is near 3.8%.
KCNK3 inh: human KCNK3 channel inhibition, primary screen; O14649; CHO-KCNK3 thallium flux, FluxOR fluorescence; stronger effect = lower value; B-score at 10 µM; actives 0.84% (n = 340,000); AID 602410;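 active means B-score under library mean minus 4 SD, starting fluorescence ratio at most library mean plus 5 SD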;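 further: more negative B-score means stronger inhibition of thallium flux through KCNK3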
Target sequence (O14649 whole entry, looked up): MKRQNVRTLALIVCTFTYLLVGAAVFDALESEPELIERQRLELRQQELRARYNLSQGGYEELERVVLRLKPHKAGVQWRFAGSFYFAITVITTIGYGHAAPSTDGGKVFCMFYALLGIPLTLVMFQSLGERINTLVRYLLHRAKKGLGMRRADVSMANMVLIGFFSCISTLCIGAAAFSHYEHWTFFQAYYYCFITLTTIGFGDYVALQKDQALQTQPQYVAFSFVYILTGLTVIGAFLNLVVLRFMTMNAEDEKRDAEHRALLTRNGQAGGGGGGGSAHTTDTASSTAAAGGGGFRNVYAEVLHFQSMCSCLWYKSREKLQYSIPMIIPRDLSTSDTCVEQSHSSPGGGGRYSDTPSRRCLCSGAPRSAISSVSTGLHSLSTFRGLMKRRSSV
KCNK9 block: blocks the human KCNK9 two-pore domain potassium channel | HEK293 KCNK9, FluxOR thallium flux fluorescence; stronger effect = lower value | AID 488922 | actives 1.2% (n = 310,000) | B-score at 10 µM | Q9NPC2;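 active means ratio B-score over 3 SD below the library mean, with starting fluorescence within 5 SD of its mean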;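 further: negative B-score means less thallium flux so channel inhibition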
Target sequence (Q9NPC2 whole entry, looked up, the tested form may be a part): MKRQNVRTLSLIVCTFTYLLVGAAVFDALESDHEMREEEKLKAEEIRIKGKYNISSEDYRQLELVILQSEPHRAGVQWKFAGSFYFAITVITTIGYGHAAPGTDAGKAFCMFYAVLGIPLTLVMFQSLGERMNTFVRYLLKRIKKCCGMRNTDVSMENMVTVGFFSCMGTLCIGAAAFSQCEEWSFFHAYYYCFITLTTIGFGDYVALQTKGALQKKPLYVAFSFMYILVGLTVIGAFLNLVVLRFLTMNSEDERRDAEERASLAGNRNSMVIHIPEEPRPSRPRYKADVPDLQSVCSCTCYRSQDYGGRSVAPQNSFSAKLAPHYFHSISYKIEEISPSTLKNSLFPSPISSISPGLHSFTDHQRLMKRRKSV
KCNQ1 block: blocks the human KCNQ1 potassium channel. B-score at 10 µM. CHO-K1 KCNQ1, FluxOR thallium flux fluorescence; stronger effect = higher value. actives 1.3% (n = 310,000). AID 2642;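 active means compounds whose thallium flux B-score, printed positive for inhibition, exceeds three library SD while starting fluorescence stays within three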;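 further: channel opened by potassium depolarization with thallium stimulus after 20 min compound exposure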
hERG rescue: shields human hERG channel from block by proarrhythmic agents. Q12809. CHO-hERG, FluxOR thallium flux, dofetilide IC70 present. activation (rescue from dofetilide block), less the hit threshold, % at 10 µM. actives 0.51% (n = 310,000). AID 1511;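 active means activation above the mean of controls blocked by dofetilide plus 5 SD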;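 further: thallium influx through hERG after potassium depolarization seen as dye fluorescence rise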
KCNQ1 pot: potentiates or activates the human KCNQ1 potassium channel | B-score at 10 µM | AID 2648 | P51787 | actives 0.35% (n = 310,000) | CHO-K1 KCNQ1, thallium flux FluxOR fluorescence; stronger effect = higher value;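 active means fluorescence ratio B-score, a plate-corrected score, at least three library SD, with initial intensity B-score within 5 SD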
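Test system: CHO-K1 cells stably expressing KCNQ1 / Medium: assay buffer / Also added: depolarizing K+/Tl+ stimulus, K2SO4 and Tl2SO4 each 12.5 mM in 5x stock / Incubation: 90 min dye loading and 20 min compound exposure, both at room temperature / Signal: thallium influx via FluxOR fluorescence, kinetic imaging / Evaluation: B score of baseline-normalized fluorescence ratio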
Kir21 block: blocks the mouse Kir2.1 inward-rectifier potassium channel | HEK293-Kir2.1, FluxOR thallium flux fluorescence; stronger effect = lower value | B-score at 10 µM | actives 0.85% (n = 310,000);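 active means fluorescence ratio B-score at or below minus 3 SD of library scores, with starting-brightness B-score within 2 SD, cut at about -4.2 in these data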;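 further: channel flux triggered by added potassium and thallium sulfate stimulus; B-score of peak minus minimum fluorescence over baseline after thallium stimulus; more negative B-score means stronger Kir2.1 block with less thallium influx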
KCNQ1 block val: human KCNQ1 channel inhibition, validation assay | shares compounds with KCNQ1 block | KCNQ1 cell line, FluxOR thallium flux fluorescence | inhibition, % at 10 µM | actives 93% (n = 1,600);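 active means primary screen active, with duplicate mean exceeding buffer control mean plus 3 SD of buffer wells, cut at about 28% in these data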;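 further: 0% = buffer control ratio and 100% = XE991 inhibitor control ratio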
CHO KCNQ1 ctr: counter-screen for KCNQ1 inhibitors: effect in parental CHO cells | parental CHO-K1, FluxOR thallium flux fluorescence ratio; stronger effect = lower value; zero means no signal rise above baseline | fluorescence ratio (Tl flux) at 10 µM | shares compounds with KCNQ1 block | actives 21% (n = 1,600) | AID 588366;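 active means mean of duplicate thallium-flux fluorescence ratios in parental host cells more than 5 SD below the buffer control mean, cut at about 0.38 in these data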;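 further: ratio is peak minus minimum fluorescence divided by baseline fluorescence; actives read low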
KCNQ1 ephys val: blocks human KCNQ1 current in automated patch clamp; AID 624120; calls only at 10 µM; actives 20% (n = 490); KCNQ1-CHO cells; shares compounds with KCNQ1 block;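 active means KCNQ1 current drop exceeding 3 SD of negative control wells, seen in both duplicate runs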;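 further: steady state current during a 2 s step from -80 to +40 mV; negative values mean current inhibition and positive values mean potentiation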
KCNQ2 spec: KCNQ1 inhibitor that also blocks rat KCNQ2 channel. shares compounds with KCNQ1 block. KCNQ2 cells, FluxOR thallium flux fluorescence. inhibition, % at 10 µM. actives 71% (n = 1,600). AID 651746;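 active means mean percent inhibition of the KCNQ2 thallium signal more than 5 SD above the buffer-only control wells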;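 further: KCNQ2 expressed in CHO cells; 0% = buffer control wells and 100% = XE-991 inhibitor control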
KCNQ1-KCNE1 inh: selectivity of KCNQ1 inhibitors: inhibition of human KCNQ1/KCNE1 channel. shares compounds with KCNQ1 block. KCNQ1/KCNE1 cells, FluxOR thallium flux fluorescence. inhibition, % at 10 µM. actives 77% (n = 1,600);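 active means mean percent inhibition of duplicate wells above the buffer-only control mean plus 3 SD of those controls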;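 further: 0% = buffer only wells and 100% = XE-991 inhibitor control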
The depositor's hits bear a star; i = inactive; / = no result shown; + = active, no number.

SMILES | KCNK3 inh | KCNK9 block | KCNQ1 block | hERG rescue | KCNQ1 pot | Kir21 block | KCNQ1 block val | CHO KCNQ1 ctr | KCNQ2 spec | KCNQ1-KCNE1 inh | others
C=CSc1sc(Cl)c(N2CCOCC2)c1[N+](=O)[O-] | i | i | i | -6.3 | i | -0.97 | / | / | / | /
Cc1ccc(NS(=O)(=O)c2cc(C(=O)NCCCN(C)C)ccc2Cl)cc1Cl | i | / | / | / | / | / | / | / | / | /
CC(=O)c1ccc(NC(=O)C(C)OC(=O)c2cccc(-n3cnnn3)c2)cc1 (configuration not stated) | i | i | i | -7.1 | i | 0.43 | / | / | / | /
CSc1nc(Nc2ccc(Cl)cc2)c(C#N)c(=O)[nH]1 | i | i | i | -2.5 | i | 1.1 | / | / | / | /
c1ccc(-c2nc(N3CCCCC3)nc3ccccc23)cc1 | i | i | 7* | -12.3 | i | 0.05 | 118.0* | 0.413 | 112.7%* | 174.0%* | KCNQ1 ephys val=i
C(=C\c1ccccc1)/CN1CCN(c2ncnc3c2oc2ccccc23)CC1 | -12.8* | i | 7* | -21.6 | i | 1.3 | 149.5* | 0.312* | 135.0%* | 178.5%*
Cc1ccc(S(=O)(=O)N2CCCC2)cc1C(=O)Nc1ccc(-n2cnnn2)cc1 | i | / | / | / | / | / | / | / | / | /
Cc1cc(C(=O)CSc2nc3ccc(Cl)cc3[nH]2)c(C)n1CC1CCCO1 (configuration not stated) | i | i | 8* | -17.0 | i | -1.01 | 125.5* | 0.467 | 108.7%* | 121.0%* | KCNQ1 ephys val=i
CCS(=O)CC(=O)Nc1c(-c2ccccc2)oc2ccccc2c1=O (configuration not stated) | i | i | i | -9.6 | i | -0.08 | / | / | / | /
CCCCc1ccc(N/C(N)=N/c2nc(C)cc(C)n2)cc1 | i | i | 11* | -17.5 | i | -5.21* | 95.5* | 0.411 | 66.0%* | i | KCNQ1 ephys val=+
CCC(C)C(NC(=O)OC(C)(C)C)C(=O)NC(C)C(N)=O (configuration not stated) | i | i | i | -3.0 | i | -1.55 | / | / | / | /
COc1cccc(C2CC(c3cccs3)=NN2C(=O)CSc2nc3c(cnn3-c3ccc(F)cc3)c(=O)[nH]2)c1OC (configuration not stated) | i | i | 15* | -7.0 | i | 1.41 | 116.0* | 0.421 | 70.7%* | 85.0%* | KCNQ1 ephys val=i
Cc1ccc(S(=O)(=O)N/N=c2\oc3ccccc3cc2C(=O)Nc2cccc(C)c2)cc1 | / | i | i | -4.0 | i | 0.9 | / | / | / | /
COc1cccc(Nc2nc(NCC3CCCO3)c3ccccc3n2)c1 (configuration not stated) | i | i | 6* | -29.7 | i | -13.4* | 81.5* | 0.456 | 105.0%* | 152.5%*
O=C(CN1C(=O)NC2(CCCCCC2)C1=O)Nc1ccc(Br)cc1Br | i | / | / | / | / | / | / | / | / | /
Cc1[nH]n(-c2ncc(-c3ccccc3)s2)c(=O)c1C(c1ccc(Cl)cc1)C(C#N)C#N (configuration not stated) | i | i | 7* | -15.3 | i | -2.87 | 45.0* | 0.424 | i | 69.0%*
Cc1ccc(-c2csc(N3CCC(NS(=O)(=O)c4ccc5c(c4)OCCO5)CC3)n2)cc1 | i | i | 6* | -13.8 | i | -1.32 | 106.5* | 0.422 | 96.0%* | 99.5%* | KCNQ1 ephys val=i
COC(=O)C(Cc1ccc(O)cc1)NC(=O)C12CC3CC(CC(C3)C1)C2 (configuration not stated) | i | i | 14* | -15.9 | i | 1.07 | 43.5* | 0.459 | i | i
COc1ccc(CCN(C)C(=O)c2ccc(S(=O)(=O)Nc3ccccc3F)cc2)cc1OC | i | i | i | -4.2 | i | 1.29 | / | / | / | /
N#CC(C(=O)NCCc1ccccc1)c1nc2ccccc2nc1N1CCCCC1 (configuration not stated) | i | i | i | -11.7 | i | 0.45 | / | / | / | /
Cc1ccccc1OCCCCn1cnc2ccccc21 | i | i | 9* | -15.6 | i | -1.35 | 136.5* | 0.471 | 100.3%* | 59.0%* | KCNQ1 ephys val=i
COc1ccc(-c2nc(NC(=O)c3[nH]c(C)c(C(C)=O)c3C)sc2C)cc1 | -9.86* | i | 14* | -21.8 | i | 0.64 | 97.0* | 0.277* | 109.7%* | 180.0%*
CNc1nnc(CSc2nc3ccccc3s2)s1 | i | i | i | -9.8 | i | -0.23 | / | / | / | /
CC(C)(C)c1ccc(OCCC(=O)Nc2cccc(S(=O)(=O)N3CCCC3)c2)cc1 | i | i | 8* | -11.6 | i | 0.63 | 34.5* | 0.492 | 83.7%* | 66.0%*
Cc1ccc(N2C(=O)c3ccccc3C2C(=O)c2ccc(C)c(C)c2O)cc1 (configuration not stated) | i | i | 7* | -6.0 | i | 1.89 | 90.5* | 0.365* | 103.3%* | 74.0%*
SMILES | KCNK3 inh | KCNK9 block | KCNQ1 block | hERG rescue | KCNQ1 pot | Kir21 block | KCNQ1 block val | CHO KCNQ1 ctr | KCNQ2 spec | KCNQ1-KCNE1 inh | others
O=C(O)c1cc(N2N=C(C(F)(F)F)/C(=C/C=C/c3ccco3)C2=O)ccc1Cl | i | / | / | / | / | / | / | / | / | /
COc1ccc(-c2ccc3c(c2)C2CC3CCN2C(=O)OCc2ccccc2)cc1 (configuration not stated) | i | / | / | / | / | / | / | / | / | /
Cc1ccc(C)c(N2CCN(c3ccncc3N)CC2)c1 | i | i | i | -6.2 | i | -2.06 | / | / | / | /
CC(C)Sc1nc2c(cnn2-c2ccc(Cl)cc2)c(=O)[nH]1 | i | i | i | -0.9 | i | 0.03 | / | / | / | /
COC(=O)c1ccc([C@H](NC(=O)c2ccco2)[C@]2(C)C[C@H]2C2CCCCC2)cc1 | i | i | 6* | -7.0 | i | -0.17 | 122.5* | 0.345* | 106.7%* | 167.5%*
Cc1ccc(-c2nn(-c3ccccc3)cc2/C=C2\SC(=S)N(CC(=O)O)C2=O)cc1 | i | i | i | -11.2 | i | -0.5 | / | / | / | /
CC(NC(=S)Nc1ccc(OC(F)F)c(Cl)c1)C(C)(C)C (configuration not stated) | i | i | 8* | -16.2 | i | -0.45 | 60.5* | 0.491 | i | 36.0%*
Cc1nc(N2CCC(C)CC2)c2c(C)c(C(=O)Nc3ccc4c(c3)OCCO4)sc2n1 | i | i | 8* | -10.3 | i | 0.01 | 112.0* | 0.423 | 119.7%* | 91.5%* | KCNQ1 ephys val=i
NCCn1c(-c2ccccc2)cc(C(=O)O)c1-c1ccccc1F | i | i | i | -8.2 | i | 0.48 | / | / | / | /
